SMARCA2 activ = increases SMARCA2 function in MMTV reporter cells; MG213 cells, MMTV-luciferase reporter, dexamethasone, overnight; 1% of 370,000 active; AID 652017; activation, % at 9.1 µM; in the data active = activation above about 7.8%;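 note: 0% = vehicle wells and 100% = reference activator wells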
SR-BI HDL uptake = inhibitors of mouse SR-BI mediated HDL lipid uptake | Q61009 | inhibition, % at 12.5 µM | ldlA[mSR-BI] CHO cells, DiI-HDL uptake fluorescence, 3 h | 0.96% of 320,000 active;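 active = mean replicate inhibition of at least 70% and a set share of replicates each scoring 70 or more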;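 note: 0% = median of neutral control wells and 100% = median of positive control wells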
Target sequence (Q61009 whole entry, looked up): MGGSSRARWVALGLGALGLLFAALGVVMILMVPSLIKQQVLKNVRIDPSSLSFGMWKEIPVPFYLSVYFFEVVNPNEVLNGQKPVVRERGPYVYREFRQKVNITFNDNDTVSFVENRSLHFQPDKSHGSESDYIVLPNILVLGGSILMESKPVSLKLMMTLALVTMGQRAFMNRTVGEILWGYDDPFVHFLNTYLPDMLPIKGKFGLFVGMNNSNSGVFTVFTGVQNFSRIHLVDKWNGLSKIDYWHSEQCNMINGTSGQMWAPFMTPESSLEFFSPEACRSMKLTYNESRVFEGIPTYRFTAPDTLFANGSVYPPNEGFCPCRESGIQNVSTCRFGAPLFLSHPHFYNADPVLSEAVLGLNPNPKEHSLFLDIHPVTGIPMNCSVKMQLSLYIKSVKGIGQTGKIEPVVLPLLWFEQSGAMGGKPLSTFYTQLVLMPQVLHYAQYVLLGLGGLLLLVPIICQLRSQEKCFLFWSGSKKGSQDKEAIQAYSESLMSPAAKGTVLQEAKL
TAG inh = triacylglycerol accumulation inhibition; H9c2 cells, Nile Red lipid (TAG) fluorescence; cells loaded with 200 µM oleic acid; inhibition, % at 12.5 µM; 0.66% of 230,000 active; AID 651582;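 active = pattern-corrected inhibition of lipid staining of at least 50% with the nuclear-stain viability signal not falling by more than 50%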;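 note: 0% = DMSO wells and 100% = triacsin C control wells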
SR-BI uptake up = enhances SR-BI lipid uptake from DiI-HDL. AID 504775. activation, % at 12.5 µM. 0.096% of 320,000 active. CHO ldlA[mSR-BI] cells, DiI-HDL uptake fluorescence, 3 h; 100 = double the neutral-control signal;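 active = mean replicate activation of at least 60% and every replicate at or above 60%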;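 note: 0% = median plate neutral-control signal and 100% = twice that signal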
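Material – SR-BI-overexpressing, LDLR-lacking CHO cells · Medium – BSA-supplemented, HEPES-buffered Ham's F12, pH 7.4 · Doses – single concentration · Times – compound with DiI-HDL co-incubation, 3 h at 37 °C · Measured by – bottom-read fluorescence, 550/595 nm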
Vif inh = HIV Vif inhibition. HEK293T cells, Vif self-association by quenched fluorescence, imaging, 24 h. inhibition, % at 7.49 µM. 0.35% of 340,000 active; in the data active = inhibition above about 50%, passing the limit was not always enough
SMARCA2 conf = SMARCA2 activation, confirmation screen | shares compounds with SMARCA2 activ | MG213 cells, MMTV-luciferase with dexamethasone, luminescence, overnight; MG213 cells expressing E1A, Rb sequestered; DMSO wells 0%, reference activator 100% | activation, % at 9.1 µM | 30% of 3,500 active | AID 652260;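 active = activation above its plate's cutoff, the mean activation of tested wells plus 3 SD, cut at about 7.9% in these data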
VP16 Luc act = counter-screen for SMARCA2 activators: GAL4-VP16 luciferase reporter activation; 41% of 3,500 active; HEK293 GAL4-VP16 pG5luc reporter, luciferase luminescence; scaled: DMSO wells 0%, SAHA wells 100%; shares compounds with SMARCA2 activ; activation, % at 9.1 µM; AID 686939;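 active = activation above the solvent-only control well mean plus 3 SD, averaged across control plates, cut at about 5.2% in these data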
An asterisk follows results filed as active; / = not tested or not shown. Shown are actives, neighbours in structure and some others; about 2.5% of the full set was active somewhere.

SMILES	SMARCA2 activ	SR-BI HDL uptake	TAG inh	SR-BI uptake up	Vif inh	SMARCA2 conf	VP16 Luc act
CCOc1ccc(C(=O)N/N=C/c2ccc(SC)cc2)cc1	-2	2	/	-2	-4	/	/
Cc1ccc2nc(-c3ccc(F)cc3)c(Cc3cccc(F)c3)n2c1	8.6*	/	/	/	/	3	1
Cc1occc1C(=O)NNC(=O)c1ccc(F)cc1	-2	-14	-9	14	-1	/	/
CC1CCN(c2ccc(/C=C(\C#N)c3nn(-c4ccccc4)c(N)c3C#N)cc2[N+](=O)[O-])CC1	-2	38	/	-38	10	/	/
CCc1ccc(NC(=O)CCCn2nc(CC)n3c(cc4occc43)c2=O)cc1	9.6*	66	/	-66	-3	3	0
COc1ccc(C2Nc3ccccc3C(=O)N2c2ccc(C)cc2)cc1Cn1nc(C)c([N+](=O)[O-])c1C (stereo not given)	3	-1	/	1	14	/	/
COc1ccc(NC(=O)C2Cc3c(-c4cccc(NC(C)=O)c4)ccnc3O2)cc1 (stereo not given)	-1	/	30	/	10	/	/
O=C(CSc1ccc(C(F)(F)F)cn1)Nc1ccccc1	1	7	-2	-7	21	/	/
O=S1(=O)CC(N2CCN(CCO)CC2)CN1Cc1ccc(F)cc1 (stereo not given)	8.1*	/	/	/	/	-4	-1
O=C(NNC1=C(C(=O)C(F)(F)F)CCC1)c1ccccc1Cl	2	14	/	-14	-6	/	/
O=C(N/N=C/c1ccc2c(c1)OCO2)c1ccc2c(c1)OCCO2	10*	2	/	-2	29	4	5
CCOC(=O)c1cnn(-c2cccc(Cl)c2)c1N	9.4*	12	/	-12	0	6	2
Cc1[nH]c2ccccc2c1/C=N/n1cnnc1	2	-29	-16	29	-4	/	/
O=C1Nc2ccc(Cl)cc2C(=O)C1(F)c1ccccc1 (stereo not given)	-2	/	18	/	39	/	/
Cc1csc(=O)n1CC(=O)Nc1ccc(C(C)C)cc1	8.0*	-6	2	6	-3	-1	5.4*
CC(C)N1CCCCC(NC(=O)c2cccs2)C1=O (stereo not given)	0	/	/	/	/	/	/
COc1ccc(/C(N)=N/OC(=O)c2ccc3c(c2)OCO3)cc1OC	12*	-15	/	15	1	9.7*	17*
O=C(/C=C/c1ccccc1)Nc1cccc(C(=O)NC2CC2)c1	13*	40	-1	-40	-3	1	6.7*
CC(=O)Nc1ccc2c(=O)n(-c3ccccc3)sc2c1	9.8*	/	29	/	6	8	2
COc1ccc2ccccc2c1/C=N/NC(=O)c1cccc(Br)c1	0	60	-3	-60	-1	/	/
O=C(NCCCc1ccccc1)Nc1ccccc1	13*	-16	/	16	3	7	2
CC(/C=N/NC(=O)c1ccccn1)=C\c1ccco1	8.7*	/	1	/	6	12*	14*
CCN1CCCC1CNC(=O)C(=O)Nc1ccccc1 (stereo not given)	11*	-16	-3	16	-4	2	6.1*
COc1ccc(O)c(-c2nc(N)nc(N)n2)c1	5	-23	-10	23	-5	/	/
O=C(Nc1ccccc1Cl)c1ccc([N+](=O)[O-])o1	9.0*	-13	/	13	0	18*	3
SMILES	SMARCA2 activ	SR-BI HDL uptake	TAG inh	SR-BI uptake up	Vif inh	SMARCA2 conf	VP16 Luc act
COc1ccc(CN(C)C(=O)c2ccc3c(=O)n4c(nc3c2)CCC4)cc1	8.2*	-37	-5	37	-2	-3	0
COc1cccc(C2CC(c3ccc(Br)cc3)=NN2C(=O)c2ccncc2)c1OC (stereo not given)	-5	40	/	-40	-2	/	/
COc1ccc2[nH]c(=O)c(C(c3nnnn3C(C)(C)C)N(Cc3ccco3)CC3CCCO3)cc2c1 (stereo not given)	12*	-18	/	18	1	-3	1
CCCc1cc(=O)c2ccc(OC/C(C)=N/O)cc2o1	8.5*	28	-7	-28	-4	3	2
O=[N+]([O-])c1ccc(N/N=C/C=C/c2ccco2)cc1	8.2*	35	-7	-35	5	3	6.5*
CCCCN(C(=O)c1cccc(S(=O)(=O)N2CCN(C)CC2)c1)c1c(N)n(CC(C)C)c(=O)[nH]c1=O	0	-41	-12	41	1	/	/

High-throughput results deposited in PubChem BioAssay by several laboratories.
